# TAAR1 ag – agonists of human TAAR1. 360,000 compounds, 0.99% hits. Q96RJ0. activation, % at 3 µM. AID 624467. CHO RD-HGA16 TAAR1, Fluo-8 calcium fluorescence; vehicle wells 0%, saturating PEA agonist 100%;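 active = activation above the mean activation of all test compounds in the run plus 3 SD, cut at about 38% in these data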
#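 Signal – calcium-sensitive Fluo-8 signal, excitation 470-495, emission 515-575 nm · System – RD-HGA16 (CHO) cells co-expressing Gα16 and hTAAR1 · Incubation – 17-24 h seeding, 75 min 37 °C dye, 30 min RT · Compound dosing – 3 µM single concentration · Repeats – no replicates (n 1)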
# TAAR1 antag – antagonists of human TAAR1. CHO RD-HGA16 TAAR1, Fluo-8 calcium fluorescence, antagonist. inhibition, % at 3 µM. 360,000 compounds, 1.5% hits;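 active = inhibition above a per-plate cutoff, the mean inhibition of test compounds on that plate plus 3 SD, cut at about 49% in these data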;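 note: 0% = DMSO plus EC80 beta-PEA response and 100% = DMSO alone without agonist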
#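 Assay system: CHO-derived RD-HGA16 cells stably expressing human TAAR1 plus Gα16. Timing: 140 s kinetic read after compound, 140 s after agonist. Technique: kinetic Fluo-8 calcium fluorescence measurement. Measure: % inhibition of agonist calcium response.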
# OX1R antag-1 – OX1R (human) antagonism | AID 485270 | inhibition, % at 6.6 µM | 330,000 compounds, 1.8% hits | OX1R-expressing cells, FRET antagonist read-out; in the data active = inhibition mostly above about 38%, no sharp cut-off; inactive = mostly below about 40%;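 note: 0% = agonist challenge alone and 100% = reference antagonist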
# Target sequence (O43613 whole entry, looked up): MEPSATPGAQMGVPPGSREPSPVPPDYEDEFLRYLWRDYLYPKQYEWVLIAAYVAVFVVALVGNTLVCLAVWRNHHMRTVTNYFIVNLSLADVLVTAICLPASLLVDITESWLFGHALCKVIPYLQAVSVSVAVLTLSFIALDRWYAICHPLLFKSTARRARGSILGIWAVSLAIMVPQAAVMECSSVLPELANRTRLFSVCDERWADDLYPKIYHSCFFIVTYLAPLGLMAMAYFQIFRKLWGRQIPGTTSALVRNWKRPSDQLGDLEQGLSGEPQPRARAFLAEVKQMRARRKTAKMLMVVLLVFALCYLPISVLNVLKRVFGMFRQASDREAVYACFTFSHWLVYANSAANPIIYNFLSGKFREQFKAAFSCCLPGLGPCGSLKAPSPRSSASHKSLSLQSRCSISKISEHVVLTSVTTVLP
# CHO parental Ca – signal in parental CHO cells, OX1R antagonist counter-screen | parental CHO-K1, ATP-induced calcium, Fluo-8 fluorescence | inhibition, % at 5.6 µM | 330,000 compounds, 0.63% hits | AID 463079;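 active = inhibition above that plate's mean sample inhibition plus 3 SD, cut at about 26% in these data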;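 note: 0% = ATP-challenged DMSO wells and 100% = DMSO wells without ATP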
#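 Test system: untransfected parental CHO cell line. Compound: one dose, 5.6 µM nominal. Detection: intracellular calcium via Fluo-8 no-wash fluorescent dye. Measure: % inhibition. Benchmarks: ATP-challenged DMSO wells low, unchallenged DMSO wells high.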
# GalR3 antag – human GalR3 antagonism. O60755. HEK293 GalR3-CNG cAMP membrane potential fluorescence; galR3 body fused to GalR1 C-terminus. inhibition, % at 3 µM. 360,000 compounds, 0.44% hits. AID 651719;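 active = inhibition above the screen-wide average plus 3 SD, cut at about 13% in these data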;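 note: forskolin and galanin both at EC90 stimulate the cells; cAMP rise reported by CNG channel membrane potential dye signal; 0% = forskolin plus galanin with DMSO and 100% = forskolin alone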
# Target sequence (O60755 1-299 limits assumed): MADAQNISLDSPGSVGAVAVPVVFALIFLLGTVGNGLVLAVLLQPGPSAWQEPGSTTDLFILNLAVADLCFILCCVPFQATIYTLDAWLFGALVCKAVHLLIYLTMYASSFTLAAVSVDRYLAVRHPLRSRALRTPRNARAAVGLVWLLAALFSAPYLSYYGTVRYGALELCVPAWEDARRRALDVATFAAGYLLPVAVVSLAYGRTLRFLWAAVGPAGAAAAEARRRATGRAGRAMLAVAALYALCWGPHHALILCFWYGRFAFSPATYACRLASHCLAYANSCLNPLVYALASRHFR
# OX1R antag-2 – human HCRTR1 antagonism; O43613; CHO/OX1R cells, Fluo-8 calcium fluorescence, orexin A; inhibition, % at 5 µM; 330,000 compounds, 0.43% hits;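 active = inhibition above its plate's threshold, mean inhibition of all tested compounds on the plate plus 3 SD, cut at about 37% in these data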;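 note: 0% = orexin A challenge wells and 100% = SB-334867-A antagonist wells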
# nonsel antag count – counter-screen for TAAR1 antagonists: nonselective antagonists; shares compounds with TAAR1 antag; counterscreen cell line, calcium fluorescence, antagonist mode; inhibition, % at 3 µM; 2,400 compounds, 77% hits; AID 651780; in the data active = inhibition above about 22%;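 note: CHO-Ga16 host cells stimulated with ATP at an EC80 level; 0% = agonist EC80 plus vehicle and 100% = vehicle without agonist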
# TAAR1 antag conf – confirmation of human TAAR1 antagonists | shares compounds with TAAR1 antag | AID 651785 | inhibition, % at 3 µM | TAAR1-expressing cells, fluorescence antagonist read-out | 2,400 compounds, 40% hits; in the data active = inhibition above about 49%;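 note: CHO-Ga16 host cells challenged with agonist PEA near its EC80; 0% = agonist at EC80 plus vehicle and 100% = vehicle with no agonist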
# Ga16 ag counter – nonselective Ga16 agonism, counter-screen. Ga16-expressing cells, calcium fluorescence, agonist counterscreen. 2,400 compounds, 18% hits. activation, % at 3 µM. shares compounds with TAAR1 antag; in the data active = activation above about 12%;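 note: 0% = vehicle wells and 100% = saturating stimulus response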
# TAAR1 ag count – activates human TAAR1 in antagonist counter-screen; shares compounds with TAAR1 antag; hTAAR1 cell line, fluorescence activation, agonist mode; activation, % at 3 µM; 2,400 compounds, 2% hits; in the data active = activation above about 37%;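 note: CHO cells stably expressing TAAR1 with calcium dye readout; 0% = DMSO vehicle and 100% = full agonist response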
# An asterisk follows results filed as active; . = no result given. The list is not random: actives were taken first. Their share in the collection is about 4.2%.
SMILES,TAAR1 ag,TAAR1 antag,OX1R antag-1,CHO parental Ca,GalR3 antag,OX1R antag-2,nonsel antag count,TAAR1 antag conf,Ga16 ag counter,TAAR1 ag count
Cc1nc2c(OCc3ccc(OC(F)F)cc3)cccn2c1N(C)C(=O)CCC1CCCC1,2,78*,.,.,-9,.,39*,54*,7,3
O=C(N/N=C/c1ccc(OC(=O)c2ccccc2Br)cc1)c1ccccn1,7,52*,4,-10,-1,-29,30*,44,7,5
COc1ccc(NC(=O)C2CCCN(S(=O)(=O)c3cccc4cccnc34)C2)c(OC)c1 (stereo not drawn),7,65*,14,-22,-1,-32,23*,29,7,7
CCN(CC(=O)Nc1ccc(NC(C)=O)cc1)C(=O)c1ccccc1Sc1ccccc1C#N,11,51*,10,-13,-4,-6,27*,37,5,2
COc1cc(/C=N/NC(=O)C(=O)/C=C2\NC(C)(C)Cc3ccccc32)ccc1O,1,52*,17,-11,-4,-22,23*,33,6,11
CCC1CN(C(=O)N2CCC(C(=O)NCCc3ccc(OC)cc3OC)CC2)c2ccccc2O1 (stereo not drawn),13,56*,12,-25,3,-33,35*,54*,10,14
CC(=O)c1cccc(NC(=O)CSc2ccc(-c3ccco3)nn2)c1,2,-1,10,-16,-3,-23,.,.,.,.
CCCc1cc(=O)[nH]c(SCc2cc(=O)oc3cc(C)c(C(C)C)cc23)n1,-3,103*,6,-6,-2,-2,16,1,3,5
COc1ccc(C2=NOC(C(=O)N3CCN(c4ccccc4OC)CC3)C2)cc1 (stereo not drawn),10,51*,-3,-16,.,-35,21,23,8,8
COc1ccc(-c2cc(C)no2)cc1S(=O)(=O)N1CCN(c2cccc(C)c2)C(C)C1 (stereo not drawn),-2,9,20,6,1,-18,.,.,.,.
NC(=O)c1nsc(C(=O)N(c2ccccc2F)C(C(=O)NCc2ccc(F)cc2)c2ccc(O)cc2)c1N (stereo not drawn),14,77*,48,-10,-4,-2,34*,48,10,19
CSc1ccc(CCNC(=O)c2ccc(CS(=O)Cc3ccccc3Cl)o2)cc1 (stereo not drawn),14,47,15,-23,-9,-7,.,.,.,.
O=C(Nc1ccc(N2CCN(C(=O)c3ccc(Cl)cc3)CC2)cc1)c1ccc2c(c1)OCCO2,12,58*,27,8,-5,18,44*,49*,11,5
CCOCCCNC(=O)CCn1ccc2cc(S(=O)(=O)N3CCCC3)ccc21,2,-17,11,-6,2,-6,.,.,.,.
O=C(Oc1ccc(/C=N/NC(=O)c2ccccc2O)cc1)c1ccccc1,10,74*,9,-3,-1,7,38*,68*,8,10
CC(=O)c1c(C)[nH]c(C(=O)OCC(=O)Nc2cccnc2Cl)c1C,6,-1,7,-11,-6,-19,.,.,.,.
COc1ccc(OC)c(NC(=O)Cc2csc(NC(=O)Nc3ccccc3OC)n2)c1,23,65*,19,3,-7,-6,39*,54*,11,12
O=C(Nc1ccc(F)cc1)c1ccc(CSc2ccccc2)o1,6,13,36,-6,-4,-12,.,.,.,.
CSc1ccc(CCNC(=O)c2nn(C)c3c2CS(=O)(=O)c2ccccc2-3)cc1,8,61*,18,-2,-3,-6,34*,50*,8,8
COc1ccccc1N1CCN(S(=O)(=O)c2cccc(F)c2)CC1,2,8,12,-24,-5,-28,.,.,.,.
CC1CCCCN1C(=O)CSc1nnc(-c2c[nH]c3ccccc23)o1 (stereo not drawn),9,-2,14,-27,-7,-36,.,.,.,.
CC(=O)N1c2ccc(S(=O)(=O)NCCC(=O)NCc3ccc(N(C)C)cc3)cc2CC1C (stereo not drawn),1,-34,1,-14,6,-39,.,.,.,.
O=C(NCCO)c1cccc(Nc2nc(-c3ccccc3)c3cc(Cl)ccc3n2)c1,10,49*,10,-16,-9,-25,30*,37,5,14
COc1ccccc1/C=C/C=N/NC(=O)c1cc(-c2ccco2)[nH]n1,6,39,31,-51,-3,-13,.,.,.,.
COc1ccc(/C=C2\CCCc3c2nc2ccc(C)cc2c3C(=O)O)cc1O,0,-4,11,3,-4,15,.,.,.,.
SMILES,TAAR1 ag,TAAR1 antag,OX1R antag-1,CHO parental Ca,GalR3 antag,OX1R antag-2,nonsel antag count,TAAR1 antag conf,Ga16 ag counter,TAAR1 ag count
Cc1c(C)c2ccc(OC(C)C(=O)NCCN3CCOCC3)c(C)c2oc1=O (stereo not drawn),8,-25,16,-11,2,-21,.,.,.,.
CN(C1CCCCC1)S(=O)(=O)c1ccc(S(=O)(=O)N(CC(=O)Nc2ccccc2)C2CC2)cc1,5,58*,14,-20,6,-7,26*,41,9,10
CCC1(CC)NC(=O)N(CC(=O)OCC(=O)Nc2ccccc2[N+](=O)[O-])C1=O,19,68*,38,-9,3,-12,23*,52*,12*,10
Cc1ccc(C)c2c1cc(C)c1nnc(SCC(=O)Nc3nc4c(s3)CCCC4)n12,0,-21,15,-19,-1,-19,.,.,.,.
Cc1cccc(C)c1NC(=O)Cc1cccs1,3,-18,7,-9,-5,-5,.,.,.,.
CSCCC(NS(=O)(=O)c1ccc2c(c1)OCCO2)C(=O)N(C)Cc1ccc(C)cc1 (stereo not drawn),11,63*,2,-14,-4,-25,23*,47,11,11
Cc1nn(-c2ccccc2)c(C)c1NC(=O)COC(=O)c1ccc(Cl)c(N)c1,17,72*,22,-7,0,-10,30*,50*,12*,12
CCOc1ccccc1CN1CCC(N2CCC(C(=O)NC3CC3)CC2)CC1,0,-27,-2,-10,1,-16,.,.,.,.
CC1=Nc2ccccc2/C1=C\c1nc(-c2ccccc2)oc1O,7,28,26,14,-5,19,.,.,.,.
